Measured values published in ChEMBL document CHEMBL1938236, “Design and synthesis of small molecular dual inhibitor of falcipain-2 and dihydrofolate reductase as antimalarial agent” (Bioorg Med Chem Lett, 2012).
The source made the active and inactive calls. The rule behind the calls is not given here.

What was measured:
Plasmodium falciparum [1] = assay: Inhibition of Plasmodium falciparum DHFR assessed as oxidation of NADPH to NADP+ at 10 uM after 15 mins spectrophotometric assay
Plasmodium falciparum [2] = assay: Inhibition of Plasmodium falciparum falcipain-2 using Z-Leu-Arg-AMC as substrate at 10 uM after 30 mins by spectrophotometric assay
[3] = Inhibition of Plasmodium falciparum DHFR assessed as oxidation of NADPH to NADP+ after 15 mins spectrophotometric assay
Procedure, shortened: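 Purified P. falciparum DHFR was preincubated 15 min on ice with graded compound concentrations in buffer containing NADPH, 50 mM TES pH 7.0, 1 mM EDTA, 75 mM 2-mercaptoethanol and 1 mg/mL BSA. DHF was then added to start the reaction, and NADPH oxidation was followed by absorbance at 340 nm. IC50 came from percent inhibition versus concentration plots, three independent experiments.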

[4] = Inhibition of Plasmodium falciparum falcipain-2 using Z-Leu-Arg-AMC as substrate after 30 mins by spectrophotometric assay
Procedure, shortened: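 FP-2 (30 nM) was preincubated 30 min at room temperature with graded compound concentrations in 100 mM sodium acetate pH 5.5 with 10 mM DTT, DMSO ≤1%. Z-Leu-Arg-AMC in the same buffer was then added, and fluorescence (ex 355/em 460) was monitored for 30 min at room temperature. IC50 came from percent inhibition versus concentration plots, three independent experiments.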

Plasmodium berghei [5] = assay: Antimalarial activity against Plasmodium berghei ANKA infected in Kunming mouse assessed as reduction of parasitemia at 9 mg/kg, ip for 4 days measured on day 5; assay type: functional; design: scale not given: the % may be the effect or the level left; conditions: route intragastric, in the assay text read “ig for 4 days” for “ip for 4 days”
Procedure, shortened: (§1)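 Kunming mice (groups of 10, 20 2 g) infected ip with 0.2 mL of RBC (5 × 10⁶) from P. berghei ANKA-infected mice. The compound was given intragastrically starting 5 h post-infection, for 4 consecutive days, at 3, 9 or 18 mg kg⁻¹ d⁻¹ (4-day suppressive test). Parasitemia was counted as infected RBC per 1000 RBC on day 5, and reduction was calculated as 100 − 100 × (treated/control mean % parasitemia). Survivors were counted on day 10.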

Plasmodium berghei [6] = assay: Antimalarial activity against Plasmodium berghei ANKA infected in Kunming mouse assessed as reduction of parasitemia at 18 mg/kg, ip for 4 days measured on day 5; assay type: functional; design: scale not given: the % may be the effect or the level left; conditions: route intragastric, in the assay text read “ig for 4 days” for “ip for 4 days”; procedure, shortened: as §1
Plasmodium berghei [7] = assay: Antimalarial activity against Plasmodium berghei ANKA infected in Kunming mouse assessed as mouse survival at 3 mg/kg, ip for 4 days measured on day 10; assay type: functional, organism-based; design: dose 3 mg/kg; conditions: in the assay text read “ig for 4 days” for “ip for 4 days”; procedure, shortened: as §1
Plasmodium berghei [8] = assay: Antimalarial activity against Plasmodium berghei ANKA infected in Kunming mouse assessed as mouse survival at 9 mg/kg, ip for 4 days measured on day 10; assay type: functional, organism-based; design: dose 9 mg/kg; conditions: in the assay text read “ig for 4 days” for “ip for 4 days”; procedure, shortened: as §1
Plasmodium berghei [9] = assay: Antimalarial activity against Plasmodium berghei ANKA infected in Kunming mouse assessed as mouse survival at 18 mg/kg, ip for 4 days measured on day 10; assay type: functional, organism-based; design: dose 18 mg/kg; conditions: in the assay text read “ig for 4 days” for “ip for 4 days”; procedure, shortened: as §1
Plasmodium falciparum [10] = assay: Ratio of N-(2,3-dihydrobenzo[b][1,4]dioxin-6-yl)-3-(4-(N-phenethylsulfamoyl)phenyl)propanamide IC50 to compound IC50 for Plasmodium falciparum falcipain-2
Plasmodium falciparum [11] = assay: Ratio of N-(2,3-dihydrobenzo[b][1,4]dioxin-6-yl)-3-(4-(N-phenethylsulfamoyl)phenyl)propanamide IC50 to compound IC50 for Plasmodium falciparum DHFR
Plasmodium berghei [12] = assay: Antimalarial activity against Plasmodium berghei ANKA infected in Kunming mouse assessed as reduction of parasitemia at 3 mg/kg, ig for 4 days measured on day 5; design: scale not given: the % may be the effect or the level left; conditions: route intragastric
Plasmodium berghei [13] = assay: Antimalarial activity against Plasmodium berghei ANKA infected in ig dosed Kunming mouse assessed as reduction of parasitemia administered for 4 days measured on day 5
Plasmodium berghei [14] = assay: Antimalarial activity against Plasmodium berghei ANKA infected in Kunming mouse assessed as reduction of parasitemia at 10 mg/kg, ip for 4 days measured on day 5; assay type: functional; design: scale not given: the % may be the effect or the level left; conditions: route intraperitoneal
Plasmodium berghei [15] = assay: Antimalarial activity against Plasmodium berghei ANKA infected in Kunming mouse assessed as mouse survival at 10 mg/kg, ig for 4 days measured on day 10

`O=C(CCc1ccc(S(=O)(=O)NCCc2ccccc2)cc1)NCc1cccs1` showed an inhibition (Plasmodium falciparum [1]) of 10.8% and an inhibition (Plasmodium falciparum [2]) of 15.2%.

Compound `CCc1nc(N)nc(N)c1-c1ccc(Cl)cc1` [PYRIMETHAMINE] has an inhibition (Plasmodium falciparum [1]) of 98.9% and an IC50 [3] of 0.02 µM.

Compound `CCc1nnc(NC(=O)CCc2ccc(S(=O)(=O)NCCc3ccccc3)cc2)s1` has an inhibition (Plasmodium falciparum [1]) of 31.6%, an inhibition (Plasmodium falciparum [2]) of 46.5% and an IC50 [4] of 8.1 µM. For the same compound, the IC50 [3] was 19.8 µM.

Compound `CCc1nnc(NC(=O)CCc2ccc(S(=O)(=O)Nc3ccc(F)c(Cl)c3)cc2)s1` has an inhibition (Plasmodium falciparum [1]) of 70.6%, an inhibition (Plasmodium falciparum [2]) of 45.1% and an IC50 [4] of 9.8 µM. The IC50 [3] was 1.8 µM.

`O=C(CCc1ccc(S(=O)(=O)NCCc2ccccc2)cc1)Nc1nc2ccccc2s1` gave an inhibition (Plasmodium falciparum [1]) of 37.9%, an inhibition (Plasmodium falciparum [2]) of 41.5% and an IC50 [4] of 8.9 µM. For the same compound, the IC50 [3] was 15.1 µM.

Compound `COc1ccc(NC(=O)CCc2ccc(S(=O)(=O)NCCc3ccccc3)cc2)cc1O` has an inhibition (Plasmodium falciparum [1]) of 46.1%, an inhibition (Plasmodium falciparum [2]) of 13.6% and an IC50 [3] of 12.6 µM.

`O=C(CCc1ccc(S(=O)(=O)NCCc2ccccc2)cc1)Nc1ccc2c(c1)OCCO2` gave an inhibition (Plasmodium falciparum [1]) of 26.5%, an inhibition (Plasmodium falciparum [2]) of 23% and an IC50 [4] of 54.2 µM. For the same compound, the IC50 [3] was 35.5 µM.

For `COc1cccc(NS(=O)(=O)c2ccc(CCC(=O)Nc3ccc4c(c3)OCCO4)cc2)c1`, the inhibition (Plasmodium falciparum [1]) was 9.3% and the inhibition (Plasmodium falciparum [2]) was 17.9%.

For `O=C(Cc1ccc(S(=O)(=O)NCCc2ccccc2)cc1)Nc1ccc2c(c1)OCCO2`, the inhibition (Plasmodium falciparum [1]) was 68%, the inhibition (Plasmodium falciparum [2]) was under 5% and the IC50 [3] was 5 µM.

Work on `CCc1nnc(NC(=O)CCc2ccc(S(=O)(=O)Nc3ccc(F)cc3)cc2)s1` yielded an inhibition (Plasmodium falciparum [1]) of 67.5%, an inhibition (Plasmodium falciparum [2]) of 72.9% and an IC50 [4] of 7 µM. The IC50 [3] was 6.3 µM, the Activity (Plasmodium berghei [5]) was 53.6% and the Activity (Plasmodium berghei [6]) was 75.6%. For the same compound, the Activity (Plasmodium berghei [7]) was “Active”, the Activity (Plasmodium berghei [8]) was “Active” and the Activity (Plasmodium berghei [9]) was “Active”. It also gave a Ratio IC50 (Plasmodium falciparum [10]) of 8, a Ratio IC50 (Plasmodium falciparum [11]) of 6 and an Activity (Plasmodium berghei [12]) of 44.6%. The Activity (Plasmodium berghei [13]) was “Dose dependent effect”.

Work on `O=C(CCc1ccc(S(=O)(=O)NCc2ccccc2)cc1)Nc1ccc2c(c1)OCCO2` yielded an inhibition (Plasmodium falciparum [1]) of 15.6% and an inhibition (Plasmodium falciparum [2]) of under 5%.

With `CCN(CC)CCCC(C)Nc1ccnc2cc(Cl)ccc12.O=P(O)(O)O.O=P(O)(O)O` (centres undefined) [CHLOROQUINE PHOSPHATE] the Activity (Plasmodium berghei [14]) was 100% and the Activity (Plasmodium berghei [15]) was “Active”.

Compound `O=C(CCc1ccc(S(=O)(=O)NCCc2ccccc2)cc1)Nc1nc(-c2ccccc2)cs1` has an inhibition (Plasmodium falciparum [1]) of 34.8%, an inhibition (Plasmodium falciparum [2]) of 94.5% and an IC50 [4] of 2.7 µM. For the same compound, the IC50 [3] was 14.6 µM.

For `O=C(CCc1ccc(S(=O)(=O)Nc2ccc(F)c(Cl)c2)cc1)Nc1ccc2c(c1)OCCO2`, the inhibition (Plasmodium falciparum [1]) was 46.5%, the inhibition (Plasmodium falciparum [2]) was 32.7% and the IC50 [4] was 13.2 µM. For the same compound, the IC50 [3] was 16.8 µM.

`CC(C)C[C@H](NC(=O)[C@H]1O[C@@H]1C(=O)O)C(=O)NCCCCN=C(N)N` [E-64] gave an inhibition (Plasmodium falciparum [2]) of 97.4% and an IC50 [4] of 0.017 µM.

`COc1ccc(NS(=O)(=O)c2ccc(CCC(=O)Nc3ccc4c(c3)OCCO4)cc2)cc1OC` showed an inhibition (Plasmodium falciparum [1]) of 23.2% and an inhibition (Plasmodium falciparum [2]) of 6.3%.

With `O=C(CCc1ccc(S(=O)(=O)NCCc2ccccc2)cc1)NCc1ccccn1` the inhibition (Plasmodium falciparum [1]) was 17.9% and the inhibition (Plasmodium falciparum [2]) was 10.7%.

`O=C(Nc1ccc2c(c1)OCCO2)c1ccc(S(=O)(=O)NCCc2ccccc2)cc1` showed an inhibition (Plasmodium falciparum [1]) of 11.8% and an inhibition (Plasmodium falciparum [2]) of under 5%.

`COc1ccc(NC(=O)CCc2ccc(S(=O)(=O)NCCc3ccccc3)cc2)cc1OC` showed an inhibition (Plasmodium falciparum [1]) of 51.2%, an inhibition (Plasmodium falciparum [2]) of 15% and an IC50 [3] of 9.4 µM.
